Measurements taken from ChEMBL document CHEMBL3414425, “Synthesis and biological evaluation of new imidazo[2,1-b][1,3,4]thiadiazole-benzimidazole derivatives” (Eur J Med Chem, 2015).
≈ marks a conversion by molar mass, not a printed value. Calls of active or inactive are those of the source. The calls are words filed in the database; no cut-off is given here.

Experiments:
[1] = system: Mycobacterium tuberculosis; experiment: Antitubercular activity against Mycobacterium tuberculosis H37Rv ATCC 27294/XDR-TB incubated for 28 days by agar dilution method; format: functional; settings: 672 h
In short: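 Agar dilution: two-fold dilutions in Middlebrook 7H11 agar with OADC. Inoculum from fresh 7H11/OADC slants adjusted to 1 mg/mL wet weight in 0.05% Tween 80 saline, diluted 10^-2 (~10⁷ cfu/mL); 5 µL spotted per tube. Incubated 37 °C; MIC, lowest concentration fully inhibiting growth, read after 28 days, in triplicate.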

Escherichia coli [2] = experiment: Antibacterial activity against Escherichia coli at 1 mg/ml incubated for 18 hrs by well plate technique; format: functional; settings: for zone of inhibition at 1000 µg/mL: read-out: DIZ
In short: (§1)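 Bacteria kept on nutrient agar at 37 °C, grown statically in nutrient broth (start ~10-100 cfu/mL) at 37 °C for 18-24 h. Suspensions diluted in saline and spread on nutrient agar, then wells cut with a cork borer. Compound in DMSO at 1 or 0.5 mg/mL added to wells, 37 °C, 18 h. Inhibition zone diameter measured minus DMSO value; triplicate; streptomycin standard.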

Escherichia coli [3] = experiment: Antibacterial activity against Escherichia coli at 0.5 mg/ml incubated for 18 hrs by well plate technique; format: functional; settings: for zone of inhibition at 500 µg/mL: read-out: DIZ; in short: as §1
Staphylococcus aureus [4] = experiment: Antibacterial activity against Staphylococcus aureus at 1 mg/ml incubated for 18 hrs by well plate technique; format: functional; settings: for zone of inhibition at 1000 µg/mL: read-out: DIZ; in short: as §1
Staphylococcus aureus [5] = experiment: Antibacterial activity against Staphylococcus aureus at 0.5 mg/ml incubated for 18 hrs by well plate technique; format: functional; settings: for zone of inhibition at 500 µg/mL: read-out: DIZ; in short: as §1
Pseudomonas aeruginosa [6] = experiment: Antibacterial activity against Pseudomonas aeruginosa at 1 mg/ml incubated for 18 hrs by well plate technique; format: functional; settings: for zone of inhibition at 1000 µg/mL: read-out: DIZ; in short: as §1
Pseudomonas aeruginosa [7] = experiment: Antibacterial activity against Pseudomonas aeruginosa at 0.5 mg/ml incubated for 18 hrs by well plate technique; format: functional; settings: for zone of inhibition at 500 µg/mL: read-out: DIZ; in short: as §1
Salmonella typhi [8] = experiment: Antibacterial activity against Salmonella typhi at 1 mg/ml incubated for 18 hrs by well plate technique; format: functional; settings: for zone of inhibition at 1000 µg/mL: Salmonella enterica, read-out: DIZ
In short: (§2)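 Well diffusion on nutrient agar; strains kept on nutrient agar at 37 °C, grown statically in nutrient broth 18-24 h at 37 °C, diluted in saline, 0.1 ml spread per plate. Compounds in DMSO at 1 and 0.5 mg/mL added to cork-bored wells; 18 h at 37 °C. Inhibition zone diameter measured, DMSO value subtracted; triplicate; streptomycin reference.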

Salmonella typhi [9] = experiment: Antibacterial activity against Salmonella typhi at 0.5 mg/ml incubated for 18 hrs by well plate technique; format: functional; settings: for zone of inhibition at 500 µg/mL: Salmonella enterica, read-out: DIZ; in short: as §2
Aspergillus flavus [10] = experiment: Antifungal activity against Aspergillus flavus at 1 mg/ml incubated for 3 days; format: functional; settings: for zone of inhibition at 1000 µg/mL: 72 h, read-out: IZ
In short: (§3)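 Well plate method on potato dextrose agar. Fungal stock suspended in distilled water with Tween 80 and swabbed over plates. Samples in DMSO at 1 and 0.5 mg/mL added to wells, incubated 25 °C for 3 days, then scored for inhibition zones; fluconazole standard.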

Aspergillus flavus [11] = experiment: Antifungal activity against Aspergillus flavus at 0.5 mg/ml incubated for 3 days; format: functional; settings: for zone of inhibition at 500 µg/mL: 72 h, read-out: IZ; in short: as §3
[12] = system: Chrysosporium keratinophilum; experiment: Antifungal activity against Chrysosporium keratinophilum at 1 mg/ml incubated for 3 days; format: functional; settings: for zone of inhibition at 1000 µg/mL: 72 h, read-out: IZ; in short: as §3
[13] = system: Chrysosporium keratinophilum; experiment: Antifungal activity against Chrysosporium keratinophilum at 0.5 mg/ml incubated for 3 days; format: functional; settings: for zone of inhibition at 500 µg/mL: 72 h, read-out: IZ; in short: as §3
Candida albicans [14] = experiment: Antifungal activity against Candida albicans at 1 mg/ml incubated for 3 days; format: functional; settings: for zone of inhibition at 1000 µg/mL: 72 h, read-out: IZ; in short: as §3
Candida albicans [15] = experiment: Antifungal activity against Candida albicans at 0.5 mg/ml incubated for 3 days; format: functional; in short: as §3
[16] = Antioxidant activity assessed as DPPH radical scavenging activity incubated for 10 mins by UV-visible spectrometry; format: physicochemical
In short: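 DPPH free-radical scavenging; absorbance read at 517 nm against a methanol blank. % scavenging = (A control − A sample)/A control × 100.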

[17] = Salmonella enterica subsp. enterica serovar Typhi

| Structure (SMILES) | MIC [1] [µg/mL] | inhibition (INH) [16] [%] | zone of inhibition at 1000 µg/mL (Escherichia coli [2]) [mm] | zone of inhibition at 500 µg/mL (Escherichia coli [3]) [mm] | zone of inhibition at 1000 µg/mL (Staphylococcus aureus [4]) [mm] | zone of inhibition at 500 µg/mL (Staphylococcus aureus [5]) [mm] | zone of inhibition at 1000 µg/mL (Pseudomonas aeruginosa [6]) [mm] | zone of inhibition at 500 µg/mL (Pseudomonas aeruginosa [7]) [mm] | zone of inhibition at 1000 µg/mL (Salmonella typhi [8]) [mm] | zone of inhibition at 500 µg/mL (Salmonella typhi [9]) [mm] | further results |
| --- | --- | --- | --- | --- | --- | --- | --- | --- | --- | --- | --- |
| COc1ccc(-c2nc3sc(-c4ccc(C)cc4)nn3c2-c2nc3cc([N+](=O)[O-])ccc3[nH]2)cc1 | 12.5 (≈ 25.9 µM) | 25.1 | – | – | – | – | – | – | – | – | diameter of the inhibition zone (DIZ) (Escherichia coli [2]): inactive; diameter of the inhibition zone (DIZ) (Escherichia coli [3]): inactive; diameter of the inhibition zone (DIZ) (Staphylococcus aureus [4]): inactive; diameter of the inhibition zone (DIZ) (Staphylococcus aureus [5]): inactive; diameter of the inhibition zone (DIZ) (Pseudomonas aeruginosa [6]): inactive; diameter of the inhibition zone (DIZ) (Pseudomonas aeruginosa [7]): inactive; diameter of the inhibition zone (DIZ) (Salmonella typhi [8]; [17]): inactive; diameter of the inhibition zone (DIZ) (Salmonella typhi [9]; [17]): inactive; inhibition zone (IZ) (Aspergillus flavus [10]): inactive; inhibition zone (IZ) (Aspergillus flavus [11]): inactive; inhibition zone (IZ) [12]: inactive; inhibition zone (IZ) [13]: inactive; inhibition zone (IZ) (Candida albicans [14]): inactive; inhibition zone (IZ) (Candida albicans [15]): inactive |
| COc1ccc(-c2nc3sc(-c4ccccc4)nn3c2-c2nc3cc([N+](=O)[O-])ccc3[nH]2)cc1 | 50 (≈ 107 µM) | 23.4 | 4 | 3 | 4 | 2 | 5 | 3 | 6 | 3 | zone of inhibition at 1000 µg/mL (Aspergillus flavus [10]): 3 mm; zone of inhibition at 500 µg/mL (Aspergillus flavus [11]): 1 mm; zone of inhibition at 1000 µg/mL [12]: 4 mm; zone of inhibition at 500 µg/mL [13]: 2 mm; zone of inhibition at 1000 µg/mL (Candida albicans [14]): 3 mm; inhibition zone (IZ) (Candida albicans [15]): inactive |
| CN[C@@H]1[C@H](O[C@H]2[C@H](O[C@H]3[C@H](O)[C@@H](O)[C@H](N=C(N)N)[C@@H](O)[C@@H]3N=C(N)N)O[C@@H](C)[C@]2(O)C=O)O[C@@H](CO)[C@H](O)[C@H]1O [STREPTOMYCIN] | – | – | 18.6 | 14.3 | 16.8 | 12.5 | 16.7 | 13.6 | 17.2 | 15.7 | – |
| Cc1cc(C(C)(C)C)c(O)c(C(C)(C)C)c1 [BUTYLATED HYDROXYTOLUENE] | – | 88.6 | – | – | – | – | – | – | – | – | – |
| COc1ccc(-c2nc3sc(-c4ccc(F)cc4)nn3c2-c2nc3cc(Cl)ccc3[nH]2)cc1 | 50 (≈ 105 µM) | 38.6 | 5 | 1 | 4 | 1 | 2 | 1 | 3 | 0 | zone of inhibition at 1000 µg/mL (Aspergillus flavus [10]): 4 mm; zone of inhibition at 500 µg/mL (Aspergillus flavus [11]): 2 mm; zone of inhibition at 1000 µg/mL [12]: 4 mm; zone of inhibition at 500 µg/mL [13]: 1 mm; zone of inhibition at 1000 µg/mL (Candida albicans [14]): 5 mm; zone of inhibition at 500 µg/mL (Candida albicans [15]; 72 h, read-out: IZ): 2 mm |
| NNC(=O)c1ccncc1 [ISONIAZID] | 0.1 (≈ 0.729 µM) | – | – | – | – | – | – | – | – | – | – |
| NC(=O)c1cnccn1 [PYRAZINAMIDE] | 50 (≈ 406 µM) | – | – | – | – | – | – | – | – | – | – |
| CC[C@@H](CO)NCCN[C@@H](CC)CO [ETHAMBUTOL] | 3.13 (≈ 15.3 µM) | – | – | – | – | – | – | – | – | – | – |
